Source: PubChem (Broad Institute)
T cruzi growth-1 = inhibitors of T. cruzi proliferation; 77,000 compounds, 5.9% hits; T. cruzi beta-gal in NIH3T3, GalScreen luminescence, 90 h; inhibition, % at 8.34 µM;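 active means mean inhibition above about 93%, with at least 55% of replicates each passing it, limit read from the data, passing the limit was not always enough; inconclusive means only one of those two conditions holds; inactive means neither condition holds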
IDH1 mut inh = blocks human IDH1 R132H reductase activity; O75874; diaphorase/resazurin fluorescence, 60 min; inhibition, % at 10 µM; 70,000 compounds, 0.18% hits; AID 624101; in the data active means inhibition above about 34%; inconclusive means no clear call, values can overlap the other calls; inactive means below about 11%;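 further: 0% = DMSO and 100% = no enzyme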
Target sequence (O75874 whole entry R132H): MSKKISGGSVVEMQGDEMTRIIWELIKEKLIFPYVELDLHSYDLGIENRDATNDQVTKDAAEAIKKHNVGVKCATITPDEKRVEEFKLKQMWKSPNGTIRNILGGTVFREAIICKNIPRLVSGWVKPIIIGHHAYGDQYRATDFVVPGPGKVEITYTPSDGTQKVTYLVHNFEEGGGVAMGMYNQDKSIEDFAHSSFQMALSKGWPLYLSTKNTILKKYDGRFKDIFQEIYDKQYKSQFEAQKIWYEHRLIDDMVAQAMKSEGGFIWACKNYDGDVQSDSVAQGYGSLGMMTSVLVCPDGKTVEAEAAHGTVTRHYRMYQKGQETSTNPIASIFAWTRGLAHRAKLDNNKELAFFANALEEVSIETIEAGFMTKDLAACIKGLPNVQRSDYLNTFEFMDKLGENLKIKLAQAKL
Pf Dd2 inh = blocks growth of Plasmodium falciparum Dd2 parasites; P. falciparum Dd2 growth, SYBR Green, 72 h; active compounds read low; activity change, % at 10 µM; 94,000 compounds, 2.3% hits; in the data active means activity change below about -80%; inconclusive means no clear call, values can overlap the other calls
GASC1 inh = KDM4C (human) demethylase inhibition; Q9H3R0; GST-KDM4C 2-372, H3K9me3 peptide, LANCE TR-FRET; inhibition, % at 12.5 µM; 96,000 compounds, 0.15% hits;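 active means mean replicate inhibition above about 25%, with at least 55% of replicates also reaching it, limit read from the data, passing the limit was not always enough; inconclusive means only one of those two conditions met; inactive means neither condition met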
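System: N-terminal GST-fused human GASC-1 (KDM4C) fragment, residues 2-372 / Amount: 10 nM GST-KDM4C in enzyme reaction / Also added: H3K9me3 peptide with Fe(II)/2OG / Times: 30 min demethylation and 1 h detection at room temperature / Signal: LANCE TR-FRET / Read-out basis: Fall in 671/618 emission ratio as inhibition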
T cruzi growth-2 = inhibitors of T. cruzi proliferation; 5,600 compounds, 72% hits; AID 651739; shares compounds with T cruzi growth-1; T. cruzi beta-gal in NIH3T3, GalScreen luminescence, 90 h; inhibition, % at 8.35 µM;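 active means mean replicate inhibition above about 95% and at least 55% of replicates individually reaching it, limit read from the data; inconclusive means only one of the two criteria is met; inactive means neither criterion is met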
T cruzi growth-3 = blocks T. cruzi growth in NIH3T3 host cells; shares compounds with T cruzi growth-1; T. cruzi beta-gal in NIH3T3, GalScreen luminescence, 90 h; inhibition, % at 2.09 µM; 5,600 compounds, 21% hits; AID 651740;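 active means mean inhibition above about 95%, with at least 55% of replicates also reaching it, limit read from the data; inconclusive means meets just one of the two conditions; inactive means meets neither condition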;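 further: plate controls were neutral control median for no effect and positive control median for full effect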
3T3 cytotox = kills mouse NIH/3T3 fibroblasts | shares compounds with T cruzi growth-1 | NIH/3T3 viability, CellTiter-Glo ATP luminescence, 90 h | cytotoxicity (signal decrease), % at 8.35 µM | 5,600 compounds, 14% hits | AID 651742;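 active means mean signal decrease across replicates above about 35% based on untreated-well scatter, with enough replicates individually passing, limit read from the data; inconclusive means no rule stated though some were filed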;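 further: 0% = median of neutral control wells and 100% = median of positive control wells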
NIH3T3 tox 2 = cytotoxicity in mouse NIH/3T3 fibroblasts; shares compounds with T cruzi growth-1; NIH/3T3 viability, CellTiter-Glo ATP luminescence, 90 h; inhibition, % at 24.9 µM; 5,600 compounds, 56% hits; AID 651744;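 active means mean loss of cell viability signal at or above a set limit, and enough replicates individually reaching it; inconclusive means meets only the mean limit or only the replicate share; inactive means meets neither condition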;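 further: 0% = median of neutral control wells and 100% = median of positive control wells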
The depositor's hits bear a star; ? = inconclusive; nt = no result given. Only some compounds are listed: those with a hit (about 5.8% of all), similar ones and a draw of the others.

SMILES	T cruzi growth-1	IDH1 mut inh	Pf Dd2 inh	GASC1 inh	T cruzi growth-2	T cruzi growth-3	3T3 cytotox	NIH3T3 tox 2
COc1ccccc1CNC(=O)C[C@H]1C[C@H]2c3cc(NC(=O)Nc4ccc(C(F)(F)F)cc4)ccc3O[C@H]2[C@@H](CO)O1	122.9*	-0.1	-32.7	-0.1	105.3*	65.3	-9.1	-1.5
CCCNC(=O)N(C)C[C@H]1Oc2ncc(C#CCc3ccccc3)cc2C(=O)N([C@H](C)CO)C[C@@H]1C	nt	0.4	-51.8	-1.1	nt	nt	nt	nt
CCC(=O)N(C)C[C@@H]1Oc2cc(C#CCN(C)C)ccc2S(=O)(=O)N([C@@H](C)CO)C[C@H]1C	101.7*	1.8	1.9	18.9	102.4*	80.5	-6.2	-6.6
C[C@@H]1CN([C@@H](C)CO)C(=O)Cc2cc(NS(=O)(=O)c3ccc(F)cc3)ccc2O[C@H]1CN(C)CC1CCCCC1	106.4*	1.8	-17.6	1.5	111.7*	53.9	6.5	103.5*
COc1ccccc1S(=O)(=O)N(C)C[C@H]1Oc2cc(C#CCC(C)C)ccc2S(=O)(=O)N([C@@H](C)CO)C[C@@H]1C	?	-2.3	-69.6	-0.7	?	113.7*	23.9	98.5*
CCS(=O)(=O)Nc1ccc2c(c1)C(=O)N(C)[C@H]1CC[C@H](CC(=O)N3CCOCC3)O[C@@H]1CO2	2.3	nt	-4.2	-0.9	nt	nt	nt	nt
CCCN1[C@H](C(=O)N(C)C)[C@@H](CO)[C@@H]2Cn3c(ccc(/C=C/c4ccccc4)c3=O)[C@@H]21	34.0	nt	nt	3.2	nt	nt	nt	nt
CO[C@H]1CN(C)C(=O)c2ccc(NC(=O)C3CC3)cc2OC[C@@H](C)N(CCc2ccccc2)C[C@@H]1C	62.2	0.1	-44.4	0.0	nt	nt	nt	nt
C[C@@H]1CCCCO[C@@H](CN(C)C(=O)Nc2ccccc2)[C@H](C)CN([C@@H](C)CO)C(=O)c2cc(NC(=O)Nc3ccccc3)ccc2O1	?	0.2	8.2	-0.6	88.6	40.4	-37.6	-6.8
COCC#Cc1ccc([C@@H]2[C@@H](CO)N3CCCCN(C(=O)CN(C)C)C[C@@H]23)cc1	98.8*	nt	21.3	-0.7	5.6	-13.0	-8.5	-11.5
C[C@@H]1CN([C@H](C)CO)S(=O)(=O)c2ccc(C#CCN(C)C)cc2O[C@H]1CN(C)C(=O)C1CCC1	100.2*	-3.9	-7.4	1.0	?	100.4*	-1.1	2.5
C[C@@H]1CN([C@@H](C)CO)C(=O)c2cc(NC(=O)Nc3cccc4ccccc34)ccc2O[C@@H]1CN(C)Cc1ccc(C(F)(F)F)cc1	105.9*	0.0	32.6	-1.5	105.6*	107.1*	52.8*	46.0*
CCCNC(=O)N1[C@@H](CO)[C@@H](c2ccccc2)[C@@H]1CNC(=O)c1cccc(F)c1	122.3*	nt	-71.3	-1.5	81.0	-9.5	5.5	39.9*
COc1ccc(S(=O)(=O)Nc2cccc3c2O[C@H](CN(C)CC2CCCCC2)[C@H](C)CN([C@@H](C)CO)C3=O)cc1	27.5	2.2	-6.7	0.2	nt	nt	nt	nt
C[C@H]1CN([C@@H](C)CO)C(=O)c2cc(C#Cc3ccccn3)cnc2O[C@@H]1CN(C)Cc1cncnc1	111.0*	0.1	21.6	1.5	108.3*	22.7	-12.3	5.2
C[C@@H]1CN([C@H](C)CO)S(=O)(=O)c2ccc(-c3ccncc3)cc2O[C@H]1CN(C)Cc1ccccn1	112.4*	nt	-31.0	-2.0	93.6	?	?	57.6*
Cc1ccc(S(=O)(=O)N(C)C[C@H]2Oc3c(NC(=O)c4cnccn4)cccc3C(=O)N([C@H](C)CO)C[C@H]2C)cc1	45.2	-2.7	-48.9	0.5	nt	nt	nt	nt
C[C@H](CO)N1C[C@H](C)[C@H](CN(C)C(=O)NC2CCCCC2)Oc2cc(C#Cc3ccc(F)cc3)ccc2S1(=O)=O	54.1	-2.9	-56.6	-1.4	nt	nt	nt	nt
N#C[C@H]1[C@@H](c2ccc(C3=CCCCC3)cc2)[C@H](CO)N1S(=O)(=O)c1ccccc1	96.6*	nt	-22.1	-2.2	96.7*	85.6	41.0*	99.8*
